Laboratory results reported in ChEMBL document CHEMBL3600344, “Novel thiourea-based sirtuin inhibitory warheads” (Bioorg Med Chem Lett, 2015).
Peptide text beside a SMILES is read from it.

Assays:
[1] = Antioxidant activity assessed as inhibition of superoxide radical anion generation at 200 uM after 5 mins in presence of NBT and NADH relative to control; format: physicochemical
[2] = target: T1, NAD-dependent protein deacetylase sirtuin-1 (Homo sapiens, UniProt Q96EB6); test: Inhibition of human His6 or GST-tagged SIRT1 using H2N-HK-(Nepsilon-acetyl-lysine)-LM-COOH as substrate after 10 mins by HPLC analysis
T1 sequence (Q96EB6 whole entry): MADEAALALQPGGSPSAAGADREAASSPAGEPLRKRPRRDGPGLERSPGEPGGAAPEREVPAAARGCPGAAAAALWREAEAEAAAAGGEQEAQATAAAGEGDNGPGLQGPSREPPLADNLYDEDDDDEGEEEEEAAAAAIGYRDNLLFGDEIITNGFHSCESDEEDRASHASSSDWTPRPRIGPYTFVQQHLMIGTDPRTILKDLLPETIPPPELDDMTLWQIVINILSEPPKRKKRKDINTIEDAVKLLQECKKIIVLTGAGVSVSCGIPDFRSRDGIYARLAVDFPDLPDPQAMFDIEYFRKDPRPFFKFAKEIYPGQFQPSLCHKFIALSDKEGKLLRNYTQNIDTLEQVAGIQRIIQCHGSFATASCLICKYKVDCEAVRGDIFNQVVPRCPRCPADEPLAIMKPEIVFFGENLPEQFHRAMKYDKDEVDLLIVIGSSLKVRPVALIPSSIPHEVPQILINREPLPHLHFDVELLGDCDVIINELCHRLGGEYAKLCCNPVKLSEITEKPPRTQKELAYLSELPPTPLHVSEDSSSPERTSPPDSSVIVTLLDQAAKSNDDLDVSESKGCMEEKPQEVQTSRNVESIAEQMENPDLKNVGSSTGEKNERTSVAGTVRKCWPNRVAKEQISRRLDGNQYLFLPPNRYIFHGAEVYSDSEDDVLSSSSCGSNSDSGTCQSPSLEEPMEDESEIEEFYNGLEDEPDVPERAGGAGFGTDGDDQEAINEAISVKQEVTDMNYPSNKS

[3] = target: T2, NAD-dependent protein deacetylase sirtuin-2 (Homo sapiens, UniProt Q8IXJ6); test: Inhibition of human His6-tagged SIRT2 using H2N-HK-(Nepsilon-acetyl-lysine)-LM-COOH as substrate after 10 mins by HPLC analysis
T2 sequence (Q8IXJ6 whole entry): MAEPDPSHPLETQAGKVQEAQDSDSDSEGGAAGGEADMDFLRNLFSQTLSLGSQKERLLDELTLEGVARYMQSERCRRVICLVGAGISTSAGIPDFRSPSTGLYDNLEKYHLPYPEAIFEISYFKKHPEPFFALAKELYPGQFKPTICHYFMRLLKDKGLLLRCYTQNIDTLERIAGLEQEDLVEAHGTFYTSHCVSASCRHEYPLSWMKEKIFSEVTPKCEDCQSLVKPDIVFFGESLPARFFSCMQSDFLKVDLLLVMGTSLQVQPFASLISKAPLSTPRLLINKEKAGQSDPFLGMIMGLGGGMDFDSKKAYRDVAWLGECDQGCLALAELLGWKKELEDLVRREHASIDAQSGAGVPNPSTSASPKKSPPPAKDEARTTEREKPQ

[4] = target: T3, NAD-dependent protein deacetylase sirtuin-3, mitochondrial (Homo sapiens, UniProt Q9NTG7); test: Inhibition of human His6-tagged SIRT3 using H2N-HK-(Nepsilon-acetyl-lysine)-LM-COOH as substrate after 8 mins by HPLC analysis
T3 sequence (Q9NTG7 whole entry): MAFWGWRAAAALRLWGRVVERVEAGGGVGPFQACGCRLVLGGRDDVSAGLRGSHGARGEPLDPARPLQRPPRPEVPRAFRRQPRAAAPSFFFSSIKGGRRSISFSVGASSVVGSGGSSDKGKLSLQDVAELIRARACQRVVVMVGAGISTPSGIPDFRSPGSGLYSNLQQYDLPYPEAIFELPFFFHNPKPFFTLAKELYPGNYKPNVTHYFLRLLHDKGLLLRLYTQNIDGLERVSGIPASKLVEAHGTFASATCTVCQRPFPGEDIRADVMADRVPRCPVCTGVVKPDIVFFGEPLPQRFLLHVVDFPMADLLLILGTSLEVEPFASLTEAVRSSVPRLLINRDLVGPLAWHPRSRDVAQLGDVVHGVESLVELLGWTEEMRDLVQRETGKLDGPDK

[5] = Stability of the compound assessed as Streptomyces griseus pronase-mediated degradation by measuring compound remaining at 160 uM after 60 mins by HPLC analysis; format: ADME; conditions: read-out: Stability
Summary of the method: (§1)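 Compound incubated with pronase (broad-specificity protease mixture), percent compound remaining followed over time up to 60 min; a control peptide incubated under the same condition.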

[6] = target: NAD-dependent protein deacylase sirtuin-5, mitochondrial (Homo sapiens, UniProt Q9NXA8); test: Inhibition of human SIRT5 using CH3CONH-AR-(Nepsilon-succinyl-lysine)-ST-CONH2 as substrate after 5 mins by HPLC analysis
[7] = target: NAD-dependent protein deacylase sirtuin-6 (Homo sapiens, UniProt Q8N6T7); test: Inhibition of human SIRT6 using H2N-EALPK-(Nepsilon-myristoyl-lysine)-TGGPQ-CONH2 as substrate after 12 mins by HPLC analysis
[8] = Stability of the compound assessed as Streptomyces griseus pronase-mediated degradation at 160 uM measured within 3 mins by HPLC analysis; format: ADME; conditions: 0.05 h; summary of the method: as §1

Chain of NAD-dependent protein deacylase sirtuin-5, mitochondrial (Q9NXA8 whole entry): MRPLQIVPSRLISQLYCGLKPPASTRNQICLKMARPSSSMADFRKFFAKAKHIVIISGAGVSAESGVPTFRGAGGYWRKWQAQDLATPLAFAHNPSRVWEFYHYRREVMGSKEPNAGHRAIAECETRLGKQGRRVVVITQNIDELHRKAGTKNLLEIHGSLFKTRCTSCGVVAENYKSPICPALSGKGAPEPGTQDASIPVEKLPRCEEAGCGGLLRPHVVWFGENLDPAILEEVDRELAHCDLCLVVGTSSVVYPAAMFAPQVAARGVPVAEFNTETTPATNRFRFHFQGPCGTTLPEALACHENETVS
Chain of NAD-dependent protein deacylase sirtuin-6 (Q8N6T7 whole entry): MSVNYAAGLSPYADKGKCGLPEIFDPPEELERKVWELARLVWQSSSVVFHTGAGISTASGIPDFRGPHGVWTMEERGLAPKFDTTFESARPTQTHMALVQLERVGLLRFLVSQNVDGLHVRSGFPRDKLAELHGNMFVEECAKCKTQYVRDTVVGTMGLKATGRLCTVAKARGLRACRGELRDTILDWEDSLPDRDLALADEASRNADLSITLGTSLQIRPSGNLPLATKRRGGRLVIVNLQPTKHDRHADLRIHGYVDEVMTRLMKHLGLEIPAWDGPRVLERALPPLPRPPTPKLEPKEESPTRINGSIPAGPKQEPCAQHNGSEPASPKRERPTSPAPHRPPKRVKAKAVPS

CC(=O)NCCCC[C@H](NC(=O)[C@H](CCCCNC(C)=S)NC(=O)[C@H](CCCCNC(C)=O)NC(C)=O)C(N)=O
inhibition (INH) [1]: 6%

CC(=O)NCCCC[C@H](NC(=O)[C@H](CCCCNC(N)=S)NC(=O)[C@H](CCCCNC(C)=O)NC(C)=O)C(N)=O
IC50 [2]: 49.9 µM | IC50 [3]: 30.4 µM | IC50 [4]: 5.4 µM

CNC(=S)NCCCC[C@H](NC(=O)[C@H](CCCCNC(C)=O)NC(C)=O)C(=O)N[C@@H](CCCCNC(C)=O)C(N)=O
IC50 [2]: 5.6 µM | IC50 [3]: 1.65 µM | IC50 [4]: 2.2 µM | inhibition (INH) [1]: 50% | remaining at 1 h, 160 µM [5]: 88%

CC(=O)NCCCC[C@H](NC(=O)[C@H](CCCCNC(=S)Nc1ccccc1)NC(=O)[C@H](CCCCNC(C)=O)NC(C)=O)C(N)=O
IC50 [2]: 62.9 µM

CC(=O)NCCCC[C@H](NC(=O)[C@H](CCCCNC(=S)NCC(=O)O)NC(=O)[C@H](CCCCNC(C)=O)NC(C)=O)C(N)=O
IC50 [6]: > 100 µM

CC(=O)NCCCC[C@H](NC(=O)[C@H](CCCCNC(=S)NCCC(=O)O)NC(=O)[C@H](CCCCNC(C)=O)NC(C)=O)C(N)=O
IC50 [6]: 5 µM | IC50 [7]: 2.4 mM

CC(=O)NCCCC[C@H](NC(=O)[C@H](CCCCNC(=S)NCCCC(=O)O)NC(=O)[C@H](CCCCNC(C)=O)NC(C)=O)C(N)=O
IC50 [6]: > 100 µM

CSCC[C@H](NC(=O)[C@H](CC(C)C)NC(=O)[C@H](CCCCNC(C)=O)NC(=O)[C@H](CCCCN)NC(=O)[C@@H](N)Cc1cnc[nH]1)C(=O)O (H-HKK(Ac)LM-OH)
Stability [8]: Unstable
